Data as given in ChEMBL document CHEMBL5038594, “Structural Fine-Tuning of Desmuramylpeptide NOD2 Agonists Defines Their In Vivo Adjuvant Activity” (J Med Chem, 2021).
Activity calls are given as the source filed them. The rule behind the calls is not given here.

Legend:
[1] = tested on: BMDC; test: Induction of mouse BMDC-mediated ovalbumin specific CD4+ T cell activation assessed as increase in CD25 expression at 10 uM incubated for 72 hrs by CFSE staining based flow cytometric analysis; format: functional
Summary of the method: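 BMDCs from C57BL/6 mouse tibia (7 days in GM-CSF 20 ng/mL, >90% CD11c+) pulsed 18 h with compound (1 or 10 μM) plus ovalbumin 50 μg/mL, then washed. They were cocultured 72 h with CFSE-labelled naive OT-II CD4+ T cells. CD25+/CFSE-low fraction of live Thy1.2+CD4+ cells read by flow cytometry; supernatant cytokines also measured. Duplicates of two independent experiments.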

[2] = molecular target: T1, Nucleotide-binding oligomerization domain-containing protein 1 (Homo sapiens) (UniProt Q9Y239); test: Agonist activity at NOD1 in HEK-Blue hNOD2 cells assessed as increase in NFkappaB transactivation-mediated SEAP activity measured after 18 hrs by spectrophotometric method; format: cell-based; details: HEK-Blue hNOD1, in the assay text read “HEK-Blue hNOD1 cells” for “HEK-Blue hNOD2 cells”
T1 sequence (whole entry): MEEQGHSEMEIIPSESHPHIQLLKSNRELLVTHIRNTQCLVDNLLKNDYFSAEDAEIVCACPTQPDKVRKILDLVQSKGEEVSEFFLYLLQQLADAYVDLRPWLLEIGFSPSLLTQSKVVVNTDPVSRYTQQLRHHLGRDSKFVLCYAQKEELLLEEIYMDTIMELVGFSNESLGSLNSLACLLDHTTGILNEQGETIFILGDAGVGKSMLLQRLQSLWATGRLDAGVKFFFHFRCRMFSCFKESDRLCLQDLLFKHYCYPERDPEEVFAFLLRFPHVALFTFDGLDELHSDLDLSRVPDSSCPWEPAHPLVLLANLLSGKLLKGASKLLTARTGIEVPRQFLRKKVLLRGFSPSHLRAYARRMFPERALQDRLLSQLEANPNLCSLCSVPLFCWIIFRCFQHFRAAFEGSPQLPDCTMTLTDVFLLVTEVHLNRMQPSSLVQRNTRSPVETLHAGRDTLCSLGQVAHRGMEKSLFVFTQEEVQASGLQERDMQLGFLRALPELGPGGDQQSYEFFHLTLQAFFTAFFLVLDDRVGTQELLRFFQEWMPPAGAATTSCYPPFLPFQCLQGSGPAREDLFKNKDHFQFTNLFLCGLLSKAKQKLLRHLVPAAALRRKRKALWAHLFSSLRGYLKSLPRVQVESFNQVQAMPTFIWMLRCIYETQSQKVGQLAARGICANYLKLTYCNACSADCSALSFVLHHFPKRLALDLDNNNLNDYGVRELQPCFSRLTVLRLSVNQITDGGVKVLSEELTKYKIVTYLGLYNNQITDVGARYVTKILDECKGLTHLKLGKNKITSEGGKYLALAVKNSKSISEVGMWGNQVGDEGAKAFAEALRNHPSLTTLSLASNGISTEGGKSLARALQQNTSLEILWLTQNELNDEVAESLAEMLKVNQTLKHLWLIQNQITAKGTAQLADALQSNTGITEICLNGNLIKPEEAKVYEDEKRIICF
Summary of the method: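 Counter-screen in HEK-Blue NOD1 cells (HEK293 stably expressing human NOD1 plus an NF-κB-inducible SEAP reporter), seeded at 2.5 × 10^5 cells/mL in HEK-Blue detection medium. Compounds at 2 μM versus 0.1% DMSO vehicle, 18 h at 37 °C, 5% CO2. SEAP read as absorbance at 630 nm. Duplicates, at least two independent experiments.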

[3] = tested on: PBMC; test: Immunostimulatory activity in human PBMC cells assessed as increase in LPS-induced IL-6 production at 2 uM incubated for 18 hrs by flow cytometry analysis; format: functional, cell-based
Summary of the method: (§1)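 Human PBMCs from healthy donors, 1 × 10^6 cells/mL in RPMI 1640 with 10% FBS, treated with 2 μM compound or 0.1% DMSO, without or with LPS 10 ng/mL, for 18 h at 37 °C. Supernatant cytokines quantified by cytometric bead array (human inflammatory panel) on a flow cytometer against recombinant standards. Four independent donors. Repeated-measures one-way ANOVA with Dunnett.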

[4] = tested on: Mus musculus; test: Immuno-adjuvant activity in NIH/OlaHsd mouse assessed as increase in ovalbumin specific […] associated IgG1 production in sera at 0.30 micromol administered subcutaneously on day 1 and as booster dose on day 21 with ovalbumin loaded neutral liposomes and measured 1 week post booster dose by ELISA; format: functional, organism-based; details: dose 0.3 µmol, time 28.0 day
Summary of the method: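 Groups of 5 female NIH/OlaHsd mice, 2.0–2.5 months old, immunized with ovalbumin-loaded neutral liposomes (10 μg ovalbumin per dose) containing 0.30 μmol adjuvant per dose, plus one booster dose. Serum ovalbumin-specific IgG, IgG1 and IgG2a measured 1 week after the booster. Mean ± SEM of 5 mice.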

[5] = tested on: Mus musculus; test: Immuno-adjuvant activity in NIH/OlaHsd mouse assessed as increase in ovalbumin specific […] associated IgG2a production in sera at 0.15 micromol administered subcutaneously on day 1 and as booster dose on day 21 and 28 with ovalbumin loaded liposomes by ELISA; format: functional, organism-based; details: dose 0.15 µmol, time 28.0 day
Summary of the method: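 Groups of 5 female NIH/OlaHsd mice, 2.0–2.5 months old, immunized with ovalbumin-loaded liposomes (10 μg ovalbumin per dose) containing 0.15 μmol adjuvant per dose. Liposomes were neutral (PC–cholesterol 7:5), anionic (PC–cholesterol–dicetylphosphate 7:5:1) or mannosylated (PC–cholesterol–mannose-PEG-PA 7:5:0.5). Serum ovalbumin-specific IgG, IgG1 and IgG2a measured 1 week after the second booster. Mean ± SEM.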

[6] = tested on: K562; test: Cytotoxicity against human K562 cells cocultured with human PBMC cells assessed as inhibition of cell proliferation at 100 nM incubated with PBMC cells for 18 hrs followed by co-incubation with K562 cells for 4 hrs by SYTOX blue staining based flow cytometric analysis; format: functional
Summary of the method: (§2)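 Effector cells are freshly Ficoll-isolated human PBMCs, 4 × 10^5 per well, pretreated 18 h with compound or 0.1% DMSO. CFSE-labelled K562 or MEC1 targets, 1 × 10^4 per well, are then added at 40:1 effector:target ratio and co-incubated 4 h at 37 °C. Dead targets are CFSE+/Sytox blue+ by flow cytometry. Results are relative to vehicle. Duplicates; three (MEC1) or four (K562) independent experiments. One-way ANOVA with Dunnett.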

[7] = tested on: PBMC; test: Immunostimulatory activity in human PBMC cells assessed as increase in LPS-induced IL-8 production at 2 uM incubated for 18 hrs by flow cytometry analysis; format: functional, cell-based; summary of the method: as §1
[8] = tested on: K562; test: Cytotoxicity against human K562 cells cocultured with human PBMC cells assessed as inhibition of cell proliferation at 10 uM incubated with PBMC cells for 18 hrs followed by co-incubation with K562 cells for 4 hrs by SYTOX blue staining based flow cytometric analysis; format: functional; summary of the method: as §2
[9] = tested on: PBMC; test: Immunostimulatory activity in human PBMC cells assessed as increase in LPS-induced IL-1beta production at 2 uM incubated for 18 hrs by flow cytometry analysis; format: functional, cell-based; summary of the method: as §1
[10] = tested on: PBMC; test: Immunostimulatory activity in human PBMC cells assessed as increase in LPS-induced TNF-alpha production at 2 uM incubated for 18 hrs by flow cytometry analysis; format: functional, cell-based; summary of the method: as §1

For `CCCCCCCCCCCCCCCCCC(=O)Oc1ccc(/C=C/C(=O)NCC(=O)N[C@H](C(=O)N[C@H](CCC(=O)OCC)C(=O)OCC)C(C)C)cc1OC`, the Activity [1] was “Active”, the Activity [2] was “inactive” and the Activity [3] was “Active”. The Activity [4] was “Active”, the Activity [5] was “Active” and the Activity [6] was “inactive”. For the same compound, the Activity [7] was “Active”, the Activity [8] was “Active” and the Activity [9] was “Active”. For the same compound, the Activity [10] was “Active”.
